The list is not random: actives were taken first. Their share in the collection is about 1.5%.
PPC-1+TRAIL kill – PPC-1 cancer cell killing with TRAIL present | AID 1443 | cell killing (% activity), % at 4 µM or 5 µM | PPC-1 cells + TRAIL, ATPLite viability luminescence | 220,000 compounds, 0.41% hits;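 active means cell killing above 50% in the first pass at 4 µM, then a duplicate retest at 5 µM averaging 50% or more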;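 further: plate controls were cells with TRAIL plus DMSO for no effect and medium-only wells lacking cells for full effect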
FLuc act counter – affects firefly luciferase, flagging false hits in luciferase stimulation screens; AID 1027; activation factor at 10 µM; ATPlite luciferase biochemical, luminescence, 10 min; 0 = ATP-free wells, 1 = DMSO control; 200,000 tested, under 10 active; P08659;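 active means luciferase activation factor, scaled between plate controls, of at least 2 with compound at 10 µM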
Target sequence (P08659 whole entry, looked up): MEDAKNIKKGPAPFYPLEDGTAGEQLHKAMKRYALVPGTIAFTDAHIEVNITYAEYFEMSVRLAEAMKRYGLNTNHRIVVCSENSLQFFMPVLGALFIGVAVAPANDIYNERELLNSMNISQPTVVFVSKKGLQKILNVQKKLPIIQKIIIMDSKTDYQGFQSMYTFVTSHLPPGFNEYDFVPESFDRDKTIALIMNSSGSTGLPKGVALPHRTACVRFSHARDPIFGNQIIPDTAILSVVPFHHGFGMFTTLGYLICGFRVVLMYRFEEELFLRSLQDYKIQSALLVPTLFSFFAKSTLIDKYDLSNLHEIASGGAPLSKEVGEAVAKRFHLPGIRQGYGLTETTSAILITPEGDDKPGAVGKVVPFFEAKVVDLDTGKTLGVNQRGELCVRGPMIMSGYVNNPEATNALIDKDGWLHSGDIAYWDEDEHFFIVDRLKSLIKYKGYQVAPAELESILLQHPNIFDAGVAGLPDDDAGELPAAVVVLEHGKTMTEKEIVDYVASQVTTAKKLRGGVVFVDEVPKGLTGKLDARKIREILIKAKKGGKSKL
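Material: Luciferase/luciferin reagent mix; Doses: test compounds dosed from 2 mM stocks in 100% DMSO; Schedule: 10 min incubation after luciferase reagent addition, room temperature; Measured by: luminescence from luciferase reaction; Read-out: luminescence gain marking luciferase activators.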
TRAIL sens C8 – caspase-8 TRAIL sensitization; inhibition (viability loss, TRAIL sensitization), % at 10 µM; AID 624354; 360,000 compounds, 1% hits; NB7+C8 cells + TRAIL, ATPlite viability luminescence;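 active means compounds causing at least 50% loss of cell viability in the single-dose screen, relative to plate controls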
FLuc inh counter – counter-screen for luciferase assay inhibitors: firefly luciferase inhibition; AID 1006; inhibition, % at 10 µM; 200,000 compounds, 1.5% hits; P08659; ATPLite firefly luciferase biochemical luminescence, 10 min;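 active means inhibition above about 50% when tested at 10 µM, limit read from the data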
PPC-1 tox – PPC-1 cell cytotoxicity. shares compounds with PPC-1+TRAIL kill. cytotoxicity, % at 5 µM. PPC-1 viability, ATPlite luminescence, overnight. 1,200 compounds, 50% hits;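 active means reconfirmed compounds whose average cytotoxicity reaches 50% or more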;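 further: 0% = DMSO-treated cells and 100% = wells holding medium but no cells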
* marks the source's active call; other numbers are inactive results.

Screening O=C(COC(=O)c1ccc[n+]([O-])c1)Nc1cc([N+](=O)[O-])ccc1Cl returned TRAIL sens C8 17.
`O=C(NCCNC(=O)c1cc(Cl)ccc1Cl)c1ccco1` gave TRAIL sens C8 14.
CC(C)(C)C(=O)c1cnc(Nc2ccccc2Cl)s1 was read as PPC-1+TRAIL kill 30, FLuc act counter 0.7, TRAIL sens C8 6 and FLuc inh counter 34.
`O=C(Nc1ccc2c(c1)OCCO2)c1ccc2ccccc2n1` gave PPC-1+TRAIL kill 43, FLuc act counter 0.4, TRAIL sens C8 33, FLuc inh counter 62* and PPC-1 tox 42.
CC(C)(C)C1CCN2CCCC(c3ccccc3)(C1)C2=O (stereo unspecified) was read as TRAIL sens C8 -4.
`CCOc1ccc(-c2nc(C)c(C(C)=O)n2O)cc1` gave PPC-1+TRAIL kill 31, FLuc act counter 0.4, TRAIL sens C8 41, FLuc inh counter 64* and PPC-1 tox 39.
For O=C(CSc1nc2ncccc2[nH]1)c1ccc2c(c1)OCO2 the results were PPC-1+TRAIL kill -6 and TRAIL sens C8 12.
COc1nc(OC)nc(N2CCC(C(=O)NCc3cccs3)CC2)n1 was read as PPC-1+TRAIL kill -1, FLuc act counter 1, TRAIL sens C8 -4, FLuc inh counter -3 and PPC-1 tox 2.
Screening CN(C)c1ccc(NC2=C(Cl)C(=O)c3ccccc3C2=O)cc1 returned PPC-1+TRAIL kill 35, FLuc act counter 0.6, TRAIL sens C8 70*, FLuc inh counter 44 and PPC-1 tox 40.
`Cc1ccc(NC(=O)c2ccc([N+](=O)[O-])o2)c(C)c1` gave PPC-1+TRAIL kill 8, FLuc act counter 1.1, TRAIL sens C8 -2 and FLuc inh counter -6.
Screening CCOC(=O)NC(=O)CSc1ccc(S(=O)(=O)N(C)C2CCCCC2)cn1 returned TRAIL sens C8 -13.
N/C(=N\OC(=O)c1ccc2c(c1)OCO2)c1cccnc1 was read as PPC-1+TRAIL kill 74*, FLuc act counter 0, TRAIL sens C8 82*, FLuc inh counter 97* and PPC-1 tox 74*.
O=C(Nc1ccc(N2CCOCC2)cc1)c1cn2ccccc2n1 was read as PPC-1+TRAIL kill 81*, FLuc act counter 0.1, TRAIL sens C8 81*, FLuc inh counter 93* and PPC-1 tox 82*.
For Cc1ccc2nc(-c3ccccn3)oc2c1 the results were PPC-1+TRAIL kill 65*, FLuc act counter 0.2, TRAIL sens C8 67*, FLuc inh counter 84* and PPC-1 tox 65*.
Screening O=C(/C=C/Nc1ccccc1Br)c1ccccn1 returned PPC-1+TRAIL kill 92*, FLuc act counter 0, TRAIL sens C8 93*, FLuc inh counter 97* and PPC-1 tox 93*.
Screening CC1(c2nc3ccccc3[nH]2)CCC2=Nc3ccccc3CN21 (stereo unspecified) returned TRAIL sens C8 -5.
CCN(CC(=O)Nc1c(F)cccc1F)C(=O)Cc1csc(-c2ccccc2)n1 was read as TRAIL sens C8 -11.
Screening O=C(N/N=C/c1ccc2c(c1)OCO2)c1ccccn1 returned PPC-1+TRAIL kill 58*, FLuc act counter 0.1, TRAIL sens C8 73*, FLuc inh counter 88* and PPC-1 tox 60*.
`O=C(N/N=C/c1ccncc1)c1ccccn1` gave TRAIL sens C8 0.
`COc1ccc(/C=C/c2nc3ccccc3n2Cc2ccc(OC)c(OC)c2)cc1` gave PPC-1+TRAIL kill 56*, FLuc act counter 0.2, TRAIL sens C8 33, FLuc inh counter 83* and PPC-1 tox 55*.
For CC(C)C(=O)Nc1cccc(NC(=O)c2cc3ccccc3o2)c1 the results were PPC-1+TRAIL kill 13, FLuc act counter 0.7, TRAIL sens C8 14 and FLuc inh counter 30.
Screening O=C(N/N=C/c1cn(-c2ccccc2)nc1-c1cc2ccccc2o1)c1ccncc1 returned PPC-1+TRAIL kill 12, FLuc act counter 0.7, TRAIL sens C8 45 and FLuc inh counter 26.
